The text below walks through data of publication PMC11807182 (Scientific Reports, 2025).

In one data set the test system is S. mansoni adult worms. Conditions: read-out: EC50 for S. mansoni adult worms; cited from earlier work.
A further data set concerns Caenorhabditis elegans. As to the kind of experiment: Lethal toxicity assay in C. elegans. It counts as in vivo. Conditions: L4-stage larvae, Bristol N2 strain, 24 h, 21 °C. The gist of the method:
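C. elegans Bristol N2 was grown on NGM plates seeded with E. coli OP50. Synchronized L4 larvae, 60/well in M9 medium, were exposed to test compound starting at 1,000 µM, with ivermectin reference and 1% DMSO negative control. Viability was scored by movement after 24 h at 21 °C. Triplicate; LD50 from sigmoidal dose-response curves.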

The test system of data set [1] is Schistosoma mansoni adult worms. Nature of the data set: In vitro assay with adult S. mansoni. In kind it is cell-based. The note with it: concentrations starting from 50 µM, up to 72 h. The gist of the method: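 S. mansoni (Belo Horizonte strain) adults were perfused from the hepatic portal vein of Swiss mice 49 days post-infection. One worm pair/well in RPMI 1640 with 10% FBS, penicillin and streptomycin; test compound starting at 50 µM, with praziquantel, metal salts and 1% DMSO controls; 37 °C, 5% CO₂, up to 72 h. Viability by inverted microscope at 0, 24, 48 and 72 h; death meant no movement ≥1 min after gentle stimulation. Triplicate; EC50 by sigmoidal fit.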

In data set [2] the test system is Angiostrongylus cantonensis L1 larvae. Nature of the data set: In vitro assay with A. cantonensis L1 larvae. It counts as cell-based. The note with it: for activity against A. cantonensis: L1 larvae, concentrations starting from 50 µM, 24 h. The gist of the method: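 A. cantonensis (NPDN-AC strain, cycled through B. glabrata and Wistar rats) L1 larvae were recovered from rat feces by the Rugai technique and washed in RPMI 1640 with antibiotics. About 100 larvae/well were exposed to test compound starting at 50 µM at 21 °C, with drug-free medium, metal salt and 1% DMSO controls. Viability was checked microscopically at 0 and 24 h; efficacy meant ≥60% larvae immobile.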

Consider 2-oxopopulifolic acid methyl ester, for which the EC50 with S. mansoni adult worms is 50 µM. Consider `CC1=CC(=O)CC2[C@]1(C)CC[C@@H](C)[C@]2(C)CCC(C)CC(=O)O` (some centres unmarked) [2-oxopopulifolic acid], for which the EC50 in the data set on S. mansoni adult worms was 50 µM.

For `O=C1C(=O)c2cccnc2-c2ncccc21.O=C1C(=O)c2cccnc2-c2ncccc21.[Ag+].[O-][Cl+3]([O-])([O-])[O-]` [Ag-phendione, [Ag(phendione)2](ClO4)], the “C. elegans LD50” value in the data set on Caenorhabditis elegans amounted to 167 µM.

With `O=[N+]([O-])[O-].[Ag+]` [AgNO₃], in data set [1], the antischistosomal activity result is given as “no antischistosomal activity”. The “activity against A. cantonensis” value in data set [2] is reported as “no activity”.

In the case of `O.O.O.O.O.O.O.O.O=C1C(=O)c2cccnc2-c2ncccc21.O=C1C(=O)c2cccnc2-c2ncccc21.O=C1C(=O)c2cccnc2-c2ncccc21.[Cu+2].[O-][Cl+3]([O-])([O-])[O-].[O-][Cl+3]([O-])([O-])[O-]` [Cu-phendione, [Cu(phendione)3](ClO4)2·8H2O], the “C. elegans LD50” value with Caenorhabditis elegans stood at 280 µM. For `O.O.O.O.O.O=S(=O)([O-])[O-].[Cu+2]` [CuSO₄·5 H₂O], in data set [1], the antischistosomal activity entry was “no antischistosomal activity”. Also, the “activity against A. cantonensis” value in data set [2] is “no activity”. On to `O=C1C(=O)c2cccnc2-c2ncccc21` [Phendione, 1,10-phenanthroline-5,6-dione], for which the “larval motility compared to the control group” value in data set [2] (A. cantonensis L1 larvae) is “significantly reduced”. Further, the “C. elegans LD50” value with Caenorhabditis elegans was 719 µM.

As for `Cc1ccc(C(C)C)cc1O` [carvacrol], the EC50 in the data set on S. mansoni adult worms was 56.8 µM. In the case of `CC(=O)Oc1cc(C(C)C)ccc1C` [carvacryl acetate], in the data set with S. mansoni adult worms, the EC50 was 42.2 µM.

Take `C=C1C(=O)O[C@@H]2/C=C(\CO)CC/C=C(\C)C[C@H](OC(=O)C(=C)[C@@H](O)CO)[C@@H]12` [cnicin]: the EC50 with S. mansoni adult worms was 50 µM.

As to `O=c1c(O)c(-c2ccc(O)cc2)oc2cc(O)cc(O)c12` [kaempferol], in the data set with S. mansoni adult worms, the EC50 was 81.8 µM.

As to `C/C=C/c1cc(OC)c2c(c1)[C@H](C)[C@@H](c1ccc(O)c(OC)c1)O2` [licarin A], the EC50 with S. mansoni adult worms was 30 µM. Consider `C=CC(C)(C)c1cc(/C=C/C(=O)c2ccc(O)cc2)c(OC)cc1O` [licochalcone A], for which, in the data set on S. mansoni adult worms, the EC50 is 50 µM.

As for Ivermectin, the “C. elegans LD50” value in the data set with Caenorhabditis elegans is listed as 4.1 µM.

Broadly, the EC50 is the midpoint of the concentration-response curve.
